Experimental data as given in ChEMBL document CHEMBL3286129, “Optimization of peptidomimetic boronates bearing a P3 bicyclic scaffold as proteasome inhibitors” (Eur J Med Chem, 2014).

Experiments:
PC-3 = assay: Growth inhibition of human PC3 cells; type: functional
[1] = Cytotoxicity against human leukemia cells assessed as cell growth at 10 uM relative to control; type: functional; conditions: read-out: Activity
Procedure, shortened: (§1)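 Single-concentration screen against a panel of human cancer cell lines. Each value is the mean percent growth across the cell lines of that tumour subpanel.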

CCRF-CEM = assay: Growth inhibition of human CCRF-CEM cells; type: functional
Chymotrypsinogen A = Chymotrypsinogen A (Bos taurus, UniProt P00766); assay: Inhibition of bovine pancreatic alpha-chymotrypsin using Suc-Leu-Leu-Val-Tyr-AMC as substrate by fluorescence assay; conditions: read-out: Ki
Procedure, shortened: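 Enzyme incubated at 20 °C in 50 mM Tris pH 8.0, 100 mM NaCl, 5 mM EDTA, 7.5% DMSO with varied inhibitor concentrations. Substrate hydrolysis followed for 10 min. Ki from progress curves; mean of three determinations.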

[2] = target: T1, Proteasome Macropain subunit MB1 (Homo sapiens) (UniProt P28074); assay: Inhibition of chymotrypsin-like activity of 20S proteasome in human erythrocytes using Suc-Leu-Leu-Val-Tyr-AMC as substrate at 20 uM by fluorescence assay relative to control
T1 sequence (whole entry): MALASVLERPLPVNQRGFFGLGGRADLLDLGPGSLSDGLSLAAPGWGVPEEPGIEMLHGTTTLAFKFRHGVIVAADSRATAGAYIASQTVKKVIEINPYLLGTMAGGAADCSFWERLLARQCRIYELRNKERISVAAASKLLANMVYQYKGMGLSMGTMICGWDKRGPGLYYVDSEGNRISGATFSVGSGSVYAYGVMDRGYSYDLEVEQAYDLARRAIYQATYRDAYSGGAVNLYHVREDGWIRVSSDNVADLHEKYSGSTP
Procedure, shortened: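 Single inhibitor concentration, equivalent DMSO as negative control. AMC fluorescence read at ex 380/em 460 nm; percent inhibition of ChT-L activity.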

SK-OV-3 = assay: Growth inhibition of human SKOV3 cells; type: functional
Malme-3M = assay: Growth inhibition of human MALME-3M cells; type: functional
A498 = assay: Growth inhibition of human A498 cells; type: functional
[3] = Growth inhibition of human RXF393 cells; type: functional
[4] = Growth inhibition of human OVCAR4 cells; type: functional
SW-620 = assay: Growth inhibition of human SW620 cells; type: functional
HT-29 = assay: Growth inhibition of human HT-29 cells; type: functional
KM12 = assay: Growth inhibition of human KM12 cells; type: functional
SNB-19 = assay: Growth inhibition of human SNB19 cells; type: functional
[5] = Growth inhibition of human BT549 cells; type: functional
[6] = Cytotoxicity against human melanoma cells assessed as cell growth at 10 uM relative to control; type: functional; conditions: read-out: Activity; procedure, shortened: as §1
[7] = Growth inhibition of human HCC2998 cells; type: functional; conditions: HCC 2998
A549 = assay: Growth inhibition of human A549/ATCC cells; type: functional
[8] = Cytotoxicity against human renal cancer cells assessed as cell growth at 10 uM relative to control; type: functional; conditions: Cancer cell lines, read-out: Activity; procedure, shortened: as §1
NCI-H322M = assay: Growth inhibition of human NCI-H322M cells; type: functional
[9] = Growth inhibition of human OVCAR8 cells; type: functional
NCI-H460 = assay: Growth inhibition of human NCI-H460 cells; type: functional
MDA-MB-468 = assay: Growth inhibition of human MDA-MB-468 cells; type: functional
RPMI-8226 = assay: Growth inhibition of human RPMI8226 cells; type: functional
[10] = Growth inhibition of human UACC257 cells; type: functional
MDA-MB-231 = assay: Growth inhibition of human MDA-MB-231 cells; type: functional
SF-268 = assay: Growth inhibition of human SF268 cells; type: functional
U-251 = assay: Growth inhibition of human U251 cells; type: functional
[11] = Growth inhibition of human UO31 cells; type: functional; conditions: UO-31
MDA-MB-435 = assay: Growth inhibition of human MDA-MB-435 cells; type: functional
[12] = Cytotoxicity against human ovarian cancer cells assessed as cell growth at 10 uM relative to control; type: functional; conditions: Cancer cell lines, read-out: Activity; procedure, shortened: as §1
K562 = assay: Growth inhibition of human K562 cells; type: functional
MCF7 = assay: Growth inhibition of human MCF7 cells; type: functional
[13] = read-out: LC50 (the source's name)

Compound CC(C)C[C@H](NC(=O)Cn1ccc2ccc(Br)cc2c1=O)B(O)O has a GI50 (PC-3) of 6.31 µM, a TGI (PC-3) of over 100 µM and a CC50 (PC-3; [13]) of over 100 µM. It also gave a growth at 10 µM [1] of 0.57%, a GI50 (CCRF-CEM) of 0.44 µM and a TGI (CCRF-CEM) of over 100 µM. For the same compound, the CC50 (CCRF-CEM; [13]) was over 100 µM, the Ki (Chymotrypsinogen A) was 0.29 µM and the inhibition [2] was over 40%. The GI50 (SK-OV-3) was 8.73 µM, the LC50 (SK-OV-3) was over 100 µM and the TGI (SK-OV-3) was over 100 µM. It also gave a GI50 (Malme-3M) of 4.31 µM, a TGI (Malme-3M) of over 100 µM and a CC50 (Malme-3M; [13]) of over 100 µM. The GI50 (A498) was 0.1 µM, the LC50 (A498) was 28.6 µM and the TGI (A498) was 0.58 µM. For the same compound, the GI50 ([3]; RXF 393) was 0.43 µM, the TGI ([3]; RXF 393) was 1.77 µM and the CC50 ([3]; RXF 393, read-out: LC50 (the source's name)) was 5.99 µM. For the same compound, the GI50 ([4]; OVCAR-4) was 4.94 µM, the TGI ([4]; OVCAR-4) was over 100 µM and the CC50 ([4]; OVCAR-4, read-out: LC50 (the source's name)) was over 100 µM. For the same compound, the GI50 (SW-620) was 0.46 µM, the LC50 (SW-620) was over 100 µM and the TGI (SW-620) was 8.19 µM. It also gave a GI50 (HT-29) of 0.73 µM, an LC50 (HT-29) of over 100 µM and a TGI (HT-29) of 5.52 µM. It also gave a GI50 (KM12) of 3.55 µM, an LC50 (KM12) of over 100 µM and a TGI (KM12) of 17.3 µM. It also gave a GI50 (SNB-19) of 3.86 µM, a TGI (SNB-19) of over 100 µM and a CC50 (SNB-19; [13]) of over 100 µM. The GI50 ([5]; BT-549) was 0.44 µM, the TGI ([5]; BT-549) was 2.65 µM and the CC50 ([5]; BT-549, read-out: LC50 (the source's name)) was over 100 µM. For the same compound, the growth at 10 µM [6] was -17.1%, the GI50 [7] was 2.46 µM and the LC50 [7] was 31.4 µM. For the same compound, the TGI [7] was 6.37 µM, the GI50 (A549) was 4.58 µM and the TGI (A549) was over 100 µM. It also gave a CC50 (A549; [13]) of over 100 µM, a growth at 10 µM [8] of -8.89% and a GI50 (NCI-H322M) of over 100 µM. It also gave a TGI (NCI-H322M) of over 100 µM, a CC50 (NCI-H322M; [13]) of over 100 µM and a GI50 ([9]; OVCAR-8) of 3.53 µM. The TGI ([9]; OVCAR-8) was over 100 µM, the CC50 ([9]; OVCAR-8, read-out: LC50 (the source's name)) was over 100 µM and the GI50 (NCI-H460) was 5.58 µM. The LC50 (NCI-H460) was over 100 µM, the TGI (NCI-H460) was 36.8 µM and the GI50 (MDA-MB-468) was 0.3 µM. The TGI (MDA-MB-468) was 1.1 µM, the CC50 (MDA-MB-468; [13]) was over 100 µM and the GI50 (RPMI-8226) was 0.32 µM. The TGI (RPMI-8226) was over 100 µM, the CC50 (RPMI-8226; [13]) was over 100 µM and the GI50 ([10]; UACC-257) was 0.94 µM. It also gave a TGI ([10]; UACC-257) of 4.51 µM, a CC50 ([10]; UACC-257, read-out: LC50 (the source's name)) of over 100 µM and a GI50 (MDA-MB-231) of 3.18 µM. The TGI (MDA-MB-231) was 19.8 µM, the CC50 (MDA-MB-231; [13]) was over 100 µM and the GI50 (SF-268) was 3.76 µM. The LC50 (SF-268) was over 100 µM, the TGI (SF-268) was 31.9 µM and the GI50 (U-251) was 5.56 µM. For the same compound, the TGI (U-251) was over 100 µM, the CC50 (U-251; [13]) was over 100 µM and the GI50 [11] was 1.61 µM. The LC50 [11] was 61.6 µM, the TGI [11] was 11.1 µM and the GI50 (MDA-MB-435) was 0.33 µM. For the same compound, the TGI (MDA-MB-435) was 1.29 µM, the CC50 (MDA-MB-435; [13]) was 5.88 µM and the growth at 10 µM [12] was 37.5%. It also gave a GI50 (K562) of 3.15 µM, a TGI (K562) of over 100 µM and a CC50 (K562; [13]) of over 100 µM. It also gave a GI50 (MCF7) of 0.42 µM, a TGI (MCF7) of over 100 µM and a CC50 (MCF7; [13]) of over 100 µM.
